For series [1], the system named is Salmonella typhimurium. The series is described as follows: Mutagenic activity in Salmonella typhimurium TA1537 assessed as mutation frequency at 10^4 times D50 after 1 hr. The series is classed as toxicity, organism-based. Conditions: salmonella enterica subsp. enterica serovar typhimurium. Put shortly: (§1)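 Overnight L-broth culture (0.5 mL) exposed to drug (from 50% ethanol) in 10 mL L broth, 37 °C shaking, 1 h; concentration range from non-toxic to clearly toxic. Cells spun, resuspended in saline, plated in triplicate on minimal plates (1 mM histidine, biotin) and, diluted 1 in 10^4, on L-broth plates; 37 °C, 2 days. D50 interpolated from log % survival vs dose; mutation frequency = 100(MT − MC)/S50, background-corrected.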

Series [2] can be described thus: Toxicity in Salmonella typhimurium TA1537 assessed as growth inhibition after 1 hr. The format is organism-based. To be noted: salmonella enterica subsp. enterica serovar typhimurium, read-out: D50. The gist of the method: (§2)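 Overnight shaken L-broth culture from frozen stock. 0.5 mL culture in L broth (10 mL total) with a range of drug concentrations, from nontoxic to clearly toxic, in 50% ethanol. Shaken at 37 °C for 1 h, centrifuged, resuspended in saline, diluted 1 in 10^4, plated in triplicate on L-broth plates, 37 °C, 2 days. Survival = 100Nt/Nc vs untreated. D50 from linear fit of log survival vs dose.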

Series [3] deals with Salmonella typhimurium. The experiment in a line: Mutagenic activity in Salmonella typhimurium TA100 assessed as mutation frequency at 10^4 times D50 after 1 hr. Conditions: salmonella enterica subsp. enterica serovar typhimurium. The format is toxicity, organism-based. Put shortly: as §1
Series [4] can be described thus: Toxicity in Salmonella typhimurium TA98 assessed as growth inhibition after 1 hr. The format is organism-based. To be noted: salmonella enterica subsp. enterica serovar typhimurium, read-out: D50. Put shortly: as §2
Series [5] can be described thus: Toxicity in Salmonella typhimurium TA100 assessed as growth inhibition after 1 hr. The series is classed as organism-based. Conditions: salmonella enterica subsp. enterica serovar typhimurium, read-out: D50. Put shortly:
as §2

In series [6] the test system is Salmonella typhimurium. The series is described as follows: Mutagenic activity in Salmonella typhimurium TA98 assessed as mutation frequency at 10^4 times D50 after 1 hr. The series is classed as toxicity, organism-based. To be noted: salmonella enterica subsp. enterica serovar typhimurium. Put shortly: as §1

Consider 29 compounds from ChEMBL document CHEMBL3227953, “Potential antitumor agents. 30. Mutagenic activity of some 9-anilinoacridines: relationships between structure, mutagenic potential, and antileukemic activity” (J Med Chem, 1979).

Turning to `CCCS(=O)(=O)Nc1ccc(Nc2c3ccccc3nc3ccccc23)c(OC)c1.CS(=O)(=O)O`, the “log(M50)” value with Salmonella typhimurium [1] is -0.7. Besides, the GI50 at 1 h in series [2] is 77.6 µM.

As for `CCS(=O)(=O)Nc1ccc(Nc2c3ccccc3nc3ccccc23)c(OC)c1.CS(=O)(=O)O`, the “log(M50)” value with Salmonella typhimurium [1] is reported as -0.3. In addition, the GI50 at 1 h in series [2] stood at 93.2 µM.

For `CCCCS(=O)(=O)Nc1ccc(Nc2c3ccccc3nc3ccccc23)c(OC)c1.CS(=O)(=O)O`, the “log(M50)” value with Salmonella typhimurium [1] was 0. Moreover, the GI50 at 1 h in series [2] was found to be 69.7 µM.

Turning to `Br.CNc1ccc(Nc2c3ccccc3nc3ccccc23)cc1`, the “log(M50)” value with Salmonella typhimurium [1] was 2.05. In addition, in series [2], the GI50 at 1 h turned out to be 82 µM.

On to `CCNc1ccc(Nc2c3ccccc3nc3ccccc23)cc1.Cl`, for which, in the series on Salmonella typhimurium [1], the “log(M50)” value worked out at 1.88. The GI50 at 1 h in series [2] came to 100 µM.

Consider `CCCNc1ccc(Nc2c3ccccc3nc3ccccc23)cc1.Cl`, for which the “log(M50)” value with Salmonella typhimurium [1] was determined as 1.67. In addition, the GI50 at 1 h in series [2] worked out at 98.9 µM.

Regarding `CCCCNc1ccc(Nc2c3ccccc3nc3ccccc23)cc1.Cl`, in the series on Salmonella typhimurium [1], the “log(M50)” value is given as 1. Also, the GI50 at 1 h in series [2] stood at 9.8 µM.

Take `CCCCCCNc1ccc(Nc2c3ccccc3nc3ccccc23)cc1.Cl`: the “log(M50)” value in the series on Salmonella typhimurium [1] is -1. In addition, in series [2], the GI50 at 1 h stood at 4.4 µM.

On to `CS(=O)(=O)Nc1ccc(Nc2c3ccccc3nc3ccccc23)cc1.Cl`, for which the M50 in the series with Salmonella typhimurium [3] was 0%; with Salmonella typhimurium [1] it was 127%; in the series on Salmonella typhimurium [6], 0%. Besides, the GI50 at 1 h turned out to be 180 µM in series [4], 194 µM in series [5] and 110 µM in series [2]. For the same compound, the “log(M50)” value with Salmonella typhimurium [1] worked out at 2.1.

For the compound `CCS(=O)(=O)Nc1ccc(Nc2c3ccccc3nc3ccccc23)cc1.Cl`, the “log(M50)” value with Salmonella typhimurium [1] stood at 2. Moreover, in series [2], the GI50 at 1 h was determined as 81.6 µM.

For the compound `CCCS(=O)(=O)Nc1ccc(Nc2c3ccccc3nc3ccccc23)cc1.Cl`, in the series on Salmonella typhimurium [1], the “log(M50)” value is reported as 1.67. Also, in series [2], the GI50 at 1 h stood at 50.1 µM.

Consider `CCCCS(=O)(=O)Nc1ccc(Nc2c3ccccc3nc3ccccc23)cc1.Cl`, for which the “log(M50)” value in the series with Salmonella typhimurium [1] was determined as 0.78. Moreover, in series [2], the GI50 at 1 h was 49.3 µM.

Turning to `CCCCCS(=O)(=O)Nc1ccc(Nc2c3ccccc3nc3ccccc23)cc1.Cl`, the “log(M50)” value in the series on Salmonella typhimurium [1] was 0.6. Besides, the GI50 at 1 h in series [2] turned out to be 15.6 µM.

As for `CCCCCCS(=O)(=O)Nc1ccc(Nc2c3ccccc3nc3ccccc23)cc1.Cl`, the “log(M50)” value with Salmonella typhimurium [1] was 0.3. The GI50 at 1 h in series [2] came to 9.4 µM.

Turning to `CC(=O)Nc1ccc2c(Nc3ccc(NS(C)(=O)=O)cc3)c3ccccc3nc2c1.CS(=O)(=O)O`, in the series on Salmonella typhimurium [1], the “log(M50)” value is listed as -0.22. The GI50 at 1 h in series [2] worked out at 282 µM.

For the compound `CCS(=O)(=O)Nc1ccc(Nc2c3ccccc3nc3cc(NC(C)=O)ccc23)cc1.CS(=O)(=O)O`, the “log(M50)” value in the series on Salmonella typhimurium [1] is listed as 0. Besides, the GI50 at 1 h in series [2] was determined as 221 µM.

Regarding `CCCS(=O)(=O)Nc1ccc(Nc2c3ccccc3nc3cc(NC(C)=O)ccc23)cc1.CS(=O)(=O)O`, the “log(M50)” value with Salmonella typhimurium [1] was 0. The GI50 at 1 h in series [2] amounted to 114 µM.

Take `CCCCS(=O)(=O)Nc1ccc(Nc2c3ccccc3nc3cc(NC(C)=O)ccc23)cc1.CS(=O)(=O)O`: the “log(M50)” value in the series with Salmonella typhimurium [1] was -0.3. For the same compound, the GI50 at 1 h in series [2] amounted to 148 µM.

With `CCCCCS(=O)(=O)Nc1ccc(Nc2c3ccccc3nc3cc(NC(C)=O)ccc23)cc1.CS(=O)(=O)O`, the “log(M50)” value with Salmonella typhimurium [1] was -0.1. Moreover, the GI50 at 1 h in series [2] came out at 17.7 µM.

Consider `CCCCCCS(=O)(=O)Nc1ccc(Nc2c3ccccc3nc3cc(NC(C)=O)ccc23)cc1.CS(=O)(=O)O`, for which, in the series with Salmonella typhimurium [1], the “log(M50)” value was found to be 0. Also, the GI50 at 1 h in series [2] turned out to be 3.1 µM.

In the case of `CCCCCS(=O)(=O)Nc1ccc(Nc2c3ccccc3nc3ccccc23)c(OC)c1.CS(=O)(=O)O`, the “log(M50)” value in the series on Salmonella typhimurium [1] is 0. Further, the GI50 at 1 h in series [2] was determined as 21.1 µM.

Turning to `CCCCCCS(=O)(=O)Nc1ccc(Nc2c3ccccc3nc3ccccc23)c(OC)c1.CS(=O)(=O)O`, the “log(M50)” value in the series on Salmonella typhimurium [1] amounted to 0. Also, the GI50 at 1 h in series [2] turned out to be 15.3 µM.

Consider `COc1cc(NS(C)(=O)=O)ccc1Nc1c2ccccc2nc2c(C(N)=O)cccc12.Cl`, for which the “log(M50)” value with Salmonella typhimurium [1] is given as -0.7. Besides, the GI50 at 1 h in series [2] came out at 698 µM.

For `CCS(=O)(=O)Nc1ccc(Nc2c3ccccc3nc3c(C(N)=O)cccc23)c(OC)c1.Cl`, the “log(M50)” value in the series on Salmonella typhimurium [1] is listed as 0.18. In addition, the GI50 at 1 h in series [2] is 467 µM.

Take `CCCS(=O)(=O)Nc1ccc(Nc2c3ccccc3nc3c(C(N)=O)cccc23)c(OC)c1.Cl`: the “log(M50)” value in the series with Salmonella typhimurium [1] is recorded as 0. Besides, in series [2], the GI50 at 1 h was determined as 642 µM.

`CCCCS(=O)(=O)Nc1ccc(Nc2c3ccccc3nc3c(C(N)=O)cccc23)c(OC)c1.Cl`: in the series on Salmonella typhimurium [1], the “log(M50)” value came to 0. In addition, the GI50 at 1 h in series [2] was found to be 330 µM.

Turning to `CCCCCS(=O)(=O)Nc1ccc(Nc2c3ccccc3nc3c(C(N)=O)cccc23)c(OC)c1.Cl`, the “log(M50)” value with Salmonella typhimurium [1] came to 0. Also, the GI50 at 1 h in series [2] stood at 466 µM.

As to `COc1cccc2c1C(=O)c1c(O)c3c(c(O)c1C2=O)C[C@@](O)(C(C)=O)C[C@@H]3O[C@H]1C[C@H](N)[C@H](O)[C@H](C)O1` [DAUNORUBICIN], the values for the M50 with Salmonella typhimurium [3], in the series on Salmonella typhimurium [1] and in the series on Salmonella typhimurium [6] were 4.5%, 0% and 20%, respectively. Also, the GI50 at 1 h in series [4] was determined as 13.1 µM; in series [5], 11.1 µM; in series [2], 7.4 µM. The “log(M50)” value in the series with Salmonella typhimurium [1] turned out to be 0.

Consider `COc1cccc2c1C(=O)c1c(O)c3c(c(O)c1C2=O)C[C@@](O)(C(=O)CO)C[C@@H]3O[C@H]1C[C@H](N)[C@H](O)[C@H](C)O1` [DOXORUBICIN], for which the M50 with Salmonella typhimurium [3] is 0.5%; in the series with Salmonella typhimurium [1], 0%; in the series with Salmonella typhimurium [6], 14%. Moreover, the GI50 at 1 h in series [4] amounted to 6.1 µM; in series [5], 11.3 µM; in series [2], 16.3 µM. Further, the “log(M50)” value with Salmonella typhimurium [1] is reported as 0.
